Results from publication PMC5573236 (Oncogene, 2008).

Assays:
[1] = system: estrogen receptor-α (ERα); conditions: estradiol stimulation; ref Pink and Jordan, 1996; cited from earlier work
[2] = system: MCF-7 cells; test: MTT proliferation assay, MCF-7 cells; format: cell-based; conditions: same concentrations as used for Protac-B
[3] = system: T47D cells; test: MTT proliferation assay, T47D cells; format: cell-based; conditions: same concentrations as used for Protac-B
[4] = system: LNCaP cells; test: MTT proliferation assay, LNCaP cells; format: cell-based
[5] = system: LNCaP cells; test: Cell cycle profile by flow cytometry; format: cell-based; conditions: 72 h, propidium iodide staining
In short: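 LNCaP cells kept at 37 °C, 5% CO2, in phenol-red-free RPMI 1640 with 10% FBS. Plated at 30 000 cells per cm2 and treated from 24–48 h after plating. Trypsinised, pelleted at 250 g for 5 min, fixed in 70% ethanol and held at −20 °C. Just before acquisition, stained with 3.4 mM sodium citrate, 0.3% Triton X-100, propidium iodide 0.1 mg/ml and RNase A 20 μg/ml, then run on a flow cytometer.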

[6] = system: PC-3 cells; test: MTT proliferation assay, PC-3 cells; format: cell-based; conditions: 72 h, same concentrations as used on LNCaP cells
In short: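 Cells were grown in phenol-red-free RPMI 1640 with 10% FBS, 37 °C, 5% CO2, and seeded at 10 000/well. Test compound or free hormone at matched concentrations was added 24–48 h after plating; the PC-3 exposure was 72 h. MTT read-out: medium removed, DMSO solubilisation, absorbance 550 nm. Single triplicate experiment, representative of three.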

[7] = system: androgen receptor (AR); test: Western blot of AR protein levels in LNCaP cells; format: cell-based; conditions: 72 h, increasing concentrations that inhibited proliferation
[8] = biological target: VHL-Elongin B-Elongin C protein complex (Homo sapiens, UniProt P40337+Q15369+Q15370); test: Fluorescence polarization competitive binding assay with VHL; conditions: FP competition assay; negative control

## C[C@]12CC[C@@H]3c4ccc(O)cc4CC[C@H]3[C@@H]1CC[C@@H]2O [estradiol, 17β-estradiol]
[1]
  decrease in ERα levels: approximately 50%
[2]
  effect on proliferation of MCF-7 cells: no effect
[3]
  effect on proliferation of T47D cells: no effect

## Leu-Ala-Pro(OH)-Tyr-Ile-Gly-Gly-(D-Arg)9 [Protac-AA]
[4]; 72 h and 144 h
  increase of activity (IC50, LNCaP) over Protac-A: three to seven
[5]
  cell cycle effect in LNCaP cells: cell cycle arrest in G1
[6]
  effect on proliferation of PC-3 cells: not affected
[7]
  AR protein levels in LNCaP cells: reduced

## H-Leu-Ala-Ala-Tyr-Ile-Gly-Gly-[D-Arg]9-OH [mutant pentapeptide-G-G-(Arg)9]
[8]
  binding to VHL: did not detectably bind

## C[C@]12CCC(=O)C[C@@H]1CC[C@@H]1[C@@H]2CC[C@]2(C)[C@@H](O)CC[C@@H]12 [DHT, dihydroxytestosterone]
[4]; DHT used at the IC50 of Protac-A (12.5 μM)
  effect on LNCaP cell proliferation: no effect
